Drawing on ChEMBL document CHEMBL5344404, “Design and optimization of oestrogen receptor PROTACs based on 4-hydroxytamoxifen” (Eur J Med Chem, 2022), this text covers EC50 and Activity for nine molecules.

The target in assay [1] is T1, von Hippel-Lindau disease tumor suppressor/Estrogen receptor (Homo sapiens, UniProt P03372+P40337). As to the kind of experiment: PROTAC activity at VHL/ERalpha (unknown origin). The class given is protein assay.
Target sequence in this assay (P03372 whole entry): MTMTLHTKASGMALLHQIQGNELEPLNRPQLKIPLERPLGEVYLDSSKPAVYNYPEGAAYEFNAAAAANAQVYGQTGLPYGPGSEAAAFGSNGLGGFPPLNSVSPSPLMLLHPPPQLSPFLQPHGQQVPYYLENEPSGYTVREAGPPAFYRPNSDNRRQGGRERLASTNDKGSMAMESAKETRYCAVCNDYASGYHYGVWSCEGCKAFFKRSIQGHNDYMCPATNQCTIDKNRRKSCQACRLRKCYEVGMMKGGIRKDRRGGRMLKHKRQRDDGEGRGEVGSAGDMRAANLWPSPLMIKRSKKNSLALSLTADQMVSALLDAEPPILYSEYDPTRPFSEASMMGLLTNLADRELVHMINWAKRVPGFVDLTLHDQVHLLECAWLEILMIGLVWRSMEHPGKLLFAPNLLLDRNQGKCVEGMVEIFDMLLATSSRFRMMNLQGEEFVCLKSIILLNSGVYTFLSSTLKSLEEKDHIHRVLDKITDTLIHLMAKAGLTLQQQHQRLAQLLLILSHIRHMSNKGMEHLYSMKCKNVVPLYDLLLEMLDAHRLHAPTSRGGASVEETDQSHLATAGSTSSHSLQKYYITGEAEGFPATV
Target sequence in this assay (P40337 whole entry): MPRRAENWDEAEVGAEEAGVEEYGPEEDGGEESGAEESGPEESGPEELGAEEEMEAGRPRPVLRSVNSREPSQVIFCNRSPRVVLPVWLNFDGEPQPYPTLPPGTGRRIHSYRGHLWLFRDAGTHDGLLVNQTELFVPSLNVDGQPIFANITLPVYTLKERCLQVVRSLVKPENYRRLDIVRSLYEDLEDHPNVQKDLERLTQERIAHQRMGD
The target in assay [2] is T2, Protein cereblon/Estrogen receptor (Homo sapiens, UniProt P03372+Q96SW2). Nature of the assay: PROTAC activity at CRBN/ERalpha in human MCF7 cells assessed as reduction in ERalpha protein level at 1 to 5 uM incubated for 24 hrs by Western blot analysis. The assay is classed as cell-based. The following applies: dose 1-5 µM. In a few lines:
(§1)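 MCF-7 breast cancer cells exposed to the PROTAC over a concentration series for 24 h. ERα in cell lysates then assessed by immunoblotting.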
(Immunoblotting shows a protein as a band on a membrane.)
Target sequence in this assay (P03372 whole entry, looked up): as the sequence (P03372 whole entry) above
Target sequence in this assay (Q96SW2 whole entry, looked up): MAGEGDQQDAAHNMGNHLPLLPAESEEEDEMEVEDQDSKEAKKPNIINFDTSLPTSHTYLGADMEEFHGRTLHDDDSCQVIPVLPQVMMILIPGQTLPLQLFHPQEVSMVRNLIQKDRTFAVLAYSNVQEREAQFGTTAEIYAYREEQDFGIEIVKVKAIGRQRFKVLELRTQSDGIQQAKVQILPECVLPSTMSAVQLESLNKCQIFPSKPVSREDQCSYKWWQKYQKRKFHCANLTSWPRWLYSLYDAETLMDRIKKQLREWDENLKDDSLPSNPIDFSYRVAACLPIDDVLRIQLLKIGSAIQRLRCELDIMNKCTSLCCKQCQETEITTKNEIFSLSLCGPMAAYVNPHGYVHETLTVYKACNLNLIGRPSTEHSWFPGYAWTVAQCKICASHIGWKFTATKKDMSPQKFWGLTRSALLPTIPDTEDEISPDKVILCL

The target in assay [3] is T2, Protein cereblon/Estrogen receptor. As to the kind of experiment: PROTAC activity at CRBN/ERalpha in human MCF7 cells assessed as reduction in ERalpha protein level at 1 uM measured after 24 hrs by Western blot analysis. The assay is classed as cell-based. Summed up: (§2)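 MCF-7 cells given the PROTAC at 1 µM for periods of 1–48 h, with DMSO controls held 48 h. Cell lysates immunoblotted for ERα.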
Target sequence in this assay (P03372 whole entry, looked up): as the sequence (P03372 whole entry) above
Target sequence in this assay (Q96SW2 whole entry, looked up): as the sequence (Q96SW2 whole entry, looked up) above

For assay [4] the target is unchanged. Nature of the assay: PROTAC activity at CRBN/ERalpha in human MCF7 cells assessed as reduction in ERalpha protein level at 5 to 10 uM measured after 24 hrs by Western blot analysis. The class given is cell-based. The following applies: dose 5-10 µM. In a few lines: as §1
Target sequence in this assay (P03372 whole entry, looked up): as the sequence (P03372 whole entry) above
Target sequence in this assay (Q96SW2 whole entry, looked up): as the sequence (Q96SW2 whole entry, looked up) above
The target in assay [5] is Estrogen receptor/E3 ubiquitin-protein ligase XIAP (Homo sapiens, UniProt P03372+P98170). Nature of the assay: PROTAC activity at XIAP/ERalpha (unknown origin). The assay is classed as protein assay.
Assay [6] concerns the target T1, von Hippel-Lindau disease tumor suppressor/Estrogen receptor. As to the kind of experiment: PROTAC activity at VHL E3 ligase/ERalpha in human MCF7 cells assessed as reduction in ERalpha protein level at 10 nM incubated for 24 hrs by Western blot analysis. The assay is classed as cell-based.
Target sequence in this assay (P03372 whole entry, looked up): as the sequence (P03372 whole entry) above
Target sequence in this assay (P40337 whole entry, looked up): as the sequence (P40337 whole entry) above
For assay [7] the target is unchanged. Nature of the assay: PROTAC activity at VHL E3 ligase/ERalpha in human MCF7 cells assessed as reduction in ERalpha protein level at 2500 nM pretreated with MLN4924 at 1 uM for 30 mins followed by compound addition and measured after 6 hrs by Western blot analysis. The assay is classed as cell-based.
Target sequence in this assay (P03372 whole entry, looked up): as the sequence (P03372 whole entry) above
Target sequence in this assay (P40337 whole entry, looked up): as the sequence (P40337 whole entry) above
For assay [8] the target is unchanged. Nature of the assay: PROTAC activity at VHL E3 ligase/ERalpha in human MCF7 cells assessed as reduction in ERalpha protein level incubated for 24 hrs by Western blot analysis. The assay is classed as cell-based. Summed up:
(§3)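 MCF-7 cells treated 24 h across a broad concentration range. ERα quantified on Western blots and normalized to GAPDH, then plotted against PROTAC concentration to give DC50 (concentration giving 50% protein degradation). Replicates: 2 biological for the CRBN series, triplicates for the VHL series.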
Target sequence in this assay (P03372 whole entry): as the sequence (P03372 whole entry) above
Target sequence in this assay (P40337 whole entry): as the sequence (P40337 whole entry) above

The target is the same in assay [9]. As to the kind of experiment: PROTAC activity at VHL E3 ligase/ERalpha in human MCF7 cells assessed as reduction in ERalpha protein level at 2500 nM pretreated with carfilzomib at 1 uM for 30 mins followed by compound addition and measured after 6 hrs by Western blot analysis. The assay is classed as cell-based.
Target sequence in this assay (P03372 whole entry, looked up): as the sequence (P03372 whole entry) above
Target sequence in this assay (P40337 whole entry, looked up): as the sequence (P40337 whole entry) above
For assay [10] the target is unchanged. As to the kind of experiment: PROTAC activity at VHL E3 ligase/ERalpha in human T47D cells assessed as reduction in ERalpha protein level at 0.01 to 10 uM incubated for 24 hrs by Western blot analysis. The assay is classed as cell-based. The following applies: dose 0.01-10 µM.
Target sequence in this assay (P03372 whole entry, looked up): as the sequence (P03372 whole entry) above
Target sequence in this assay (P40337 whole entry, looked up): as the sequence (P40337 whole entry) above
Assay [11] shares this target. As to the kind of experiment: PROTAC activity at VHL E3 ligase/ERalpha in human MCF7 cells assessed as reduction in ERalpha protein level at 0.01 to 10 uM incubated for 24 hrs by Western blot analysis. The class given is cell-based. Conditions: dose 0.01-10 µM. In a few lines: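 MCF-7 cells incubated with the PROTAC at several concentrations for 24 h. Lysates analysed by immunoblotting for ERα.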
Target sequence in this assay (P03372 whole entry, looked up): as the sequence (P03372 whole entry) above
Target sequence in this assay (P40337 whole entry, looked up): as the sequence (P40337 whole entry) above

Assay [12] deals with T2, Protein cereblon/Estrogen receptor. As to the kind of experiment: PROTAC activity at CRBN/ERalpha in human MCF7 cells assessed as reduction in ERalpha protein level incubated for 24 hrs by Western blot analysis. The assay is classed as cell-based. Summed up:
as §3
Target sequence in this assay (P03372 whole entry): as the sequence (P03372 whole entry) above
Target sequence in this assay (Q96SW2 whole entry): as the sequence (Q96SW2 whole entry, looked up) above

The target is the same in assay [13]. As to the kind of experiment: PROTAC activity at CRBN/ERalpha in human MCF7 cells assessed as reduction in ERalpha protein level at 1 uM measured after 1 to 12 hrs by Western blot analysis. The assay is classed as cell-based. Conditions: time 1-12 hrs. Summed up: as §2
Target sequence in this assay (P03372 whole entry, looked up): as the sequence (P03372 whole entry) above
Target sequence in this assay (Q96SW2 whole entry, looked up): as the sequence (Q96SW2 whole entry, looked up) above
For assay [14] the target is unchanged. Nature of the assay: PROTAC activity at CRBN/ERalpha in human MCF7 cells assessed as reduction in ERalpha protein level at 1 uM pretreated with bortezomib at 1 uM for 1 hr followed by compound addition for 12 hrs by Western blot analysis. The assay is classed as cell-based. Summed up:
(§4)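 Rescue assay in MCF-7 cells. Cells pre-treated 1 h with bortezomib 1 µM or MLN4924 1 µM, then given the PROTAC at 1 µM for 12 h. ERα read by immunoblot.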
Target sequence in this assay (P03372 whole entry, looked up): as the sequence (P03372 whole entry) above
Target sequence in this assay (Q96SW2 whole entry, looked up): as the sequence (Q96SW2 whole entry, looked up) above

Assay [15] has the same target. As to the kind of experiment: PROTAC activity at CRBN/ERalpha in human MCF7 cells assessed as reduction in ERalpha protein level at 1 uM pretreated with MLN4924 at 1 uM for 1 hr followed by compound addition for 12 hrs by Western blot analysis. The class given is cell-based. Summed up:
as §4
Target sequence in this assay (P03372 whole entry, looked up): as the sequence (P03372 whole entry) above
Target sequence in this assay (Q96SW2 whole entry, looked up): as the sequence (Q96SW2 whole entry, looked up) above

The structures appear in SMILES notation. Calls of active or inactive are those of the source. No cut-off for these calls is given here.

Chain of Estrogen receptor/E3 ubiquitin-protein ligase XIAP (P03372 whole entry): as the sequence (P03372 whole entry) above
Chain of Estrogen receptor/E3 ubiquitin-protein ligase XIAP (P98170 whole entry): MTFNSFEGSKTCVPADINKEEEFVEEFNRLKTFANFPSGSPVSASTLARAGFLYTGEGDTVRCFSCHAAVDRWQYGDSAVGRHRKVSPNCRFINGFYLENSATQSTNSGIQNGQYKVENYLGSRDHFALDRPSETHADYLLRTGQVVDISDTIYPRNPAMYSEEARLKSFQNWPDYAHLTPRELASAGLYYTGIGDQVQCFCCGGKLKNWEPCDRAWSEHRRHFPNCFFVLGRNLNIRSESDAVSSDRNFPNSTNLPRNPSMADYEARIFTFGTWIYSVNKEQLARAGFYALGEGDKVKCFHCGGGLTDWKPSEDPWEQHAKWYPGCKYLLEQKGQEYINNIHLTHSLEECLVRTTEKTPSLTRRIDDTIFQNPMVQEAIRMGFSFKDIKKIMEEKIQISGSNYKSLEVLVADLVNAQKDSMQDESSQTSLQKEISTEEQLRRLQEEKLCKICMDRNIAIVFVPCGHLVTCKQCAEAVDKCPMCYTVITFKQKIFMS

Broadly, the EC50 is the concentration at which the effect is half-maximal. `CC[C@H](C)[C@H](NC(=O)[C@H](Cc1ccc(O)cc1)NC(=O)[C@@H]1CC(O)CN1C(=O)[C@H](C)NC(=O)[C@H](CC(C)C)NC(=O)CCCCCCC(=O)NCC(=O)OC1CC[C@H]2[C@@H]3CCc4cc(O)ccc4[C@H]3CC[C@]12C)C(=O)O` (some centres not stated) had an EC50 in assay [1] of 16000 nM.

Consider `CC/C(=C(\c1ccc(O)cc1)c1ccc(OCCN(C)C(=O)CCc2cn(CCOCCNc3cccc4c3C(=O)N(C3CCC(=O)NC3=O)C4=O)nn2)cc1)c1ccccc1` (configuration not stated), for which, in assay [2], the outcome was Active.

On to `CC/C(=C(\c1ccc(O)cc1)c1ccc(OCCN(C)C(=O)CCc2cn(CCOCCOCCOCCNc3cccc4c3C(=O)N(C3CCC(=O)N(C)C3=O)C4=O)nn2)cc1)c1ccccc1` (configuration not stated), for which the result in [3] was inactive. In addition, the outcome in assay [4] was Active.

As to `CNCC(=O)N[C@H](C(=O)N1Cc2cc(OCCOCCOCCOCCOc3ccc(Oc4c(-c5ccc(O)cc5)sc5cc(O)ccc45)cc3)ccc2C[C@H]1C(=O)N[C@@H]1CCCc2ccccc21)C(C)(C)C`, in assay [5], the half-maximal effective concentration (EC50) was below 1000 nM.

In the case of `CC/C(=C(\c1ccc(O)cc1)c1ccc(OCCN(C)C(=O)CCc2cn(CCCC(=O)N[C@H](C(=O)N3C[C@H](O)C[C@H]3C(=O)N[C@@H](C)c3ccc(-c4scnc4C)cc3)C(C)(C)C)nn2)cc1)c1ccccc1`, the outcome in assay [6] and in assay [10] was Active. Moreover, the result in assay [7] and in assay [9] was inactive. Besides, the concentration giving a half-maximal response (EC50) in assay [8] stood at 4.5 nM.

As for `CC/C(=C(\c1ccc(O)cc1)c1ccc(OCCN(C)C(=O)CCc2cn(CCCC(=O)N[C@H](C(=O)N3C[C@@H](O)C[C@H]3C(=O)N[C@@H](C)c3ccc(-c4scnc4C)cc3)C(C)(C)C)nn2)cc1)c1ccccc1`, in [11], the outcome was inactive.

`CC/C(=C(\c1ccc(O)cc1)c1ccc(OCCN(C)C(=O)CCc2cn(CCCCCC(=O)N[C@H](C(=O)N3C[C@H](O)C[C@H]3C(=O)N[C@@H](C)c3ccc(-c4scnc4C)cc3)C(C)(C)C)nn2)cc1)c1ccccc1`: the outcome in assay [6] and in assay [10] was Active. The outcome in assay [7] and in assay [9] was inactive. In [8], the EC50 came out at 5.3 nM.

As for `CC/C(=C(\c1ccc(O)cc1)c1ccc(OCCN(C)C(=O)CCc2cn(CCOCCOCCOCCNc3cccc4c3C(=O)N(C3CCC(=O)NC3=O)C4=O)nn2)cc1)c1ccccc1` (configuration not stated), in [12], the half-maximal effective concentration (EC50) was 11.9 nM. Moreover, the result in assay [13], in assay [14] and in assay [15] was inactive. Further, in [2], the outcome was Active.

`CC/C(=C(\c1ccc(O)cc1)c1ccc(OCCN(C)C(=O)COCCOCCOCCOc2cccc(C(=O)c3csc([C@@H]4CCCN4C(=O)[C@@H](NC(=O)[C@H](C)NC)C4CCCCC4)n3)c2)cc1)c1ccccc1` gave an EC50 in [5] of 10 nM.
